Experimental data taken from PMC6911266 (Nature, 2019).
Substitutions are numbered along the chain they refer to.

Tests used:
[1] = test system: P. falciparum WT (3D7) parasite line; assay: [3H]-drug accumulation assay in cultured parasites; type: cell-based, Plasmodium falciparum; details: 60 min, trophozoites
Procedure, shortened: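 Sorbitol-synchronized early trophozoites (24–26 h) were magnet-purified and resuspended in bicarbonate-free RPMI 1640 (25 mM HEPES, 10 mM glucose, 0.2 mM hypoxanthine, pH 7.4), counted by hemocytometer. They were mixed with an equal volume of radiolabelled drug (10 nM [3H]-CQ before mixing) for 1 h at 37°C, spun through dibutyl phthalate, then scintillation counted. CAR was internal/external drug, corrected for uninfected erythrocytes, per 10^6 cells at 75 fl; 4–6 assays in duplicate.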

[2] = target: T1, PfCRT Dd2 (Plasmodium falciparum, UniProt Q9N623, A220S/I356T/K76T/M74I/N326S/N75E/Q271E/R371I); assay: Equilibrium dialysis binding, PfCRT variant in nanodiscs; details: for Bmax, binding at pH 5.5 / Bmax, binding at pH 7.5: equilibrium dialysis
T1 sequence (Q9N623 1-424 M74I/N75E/K76T/A220S/Q271E/N326S/I356T/R371I): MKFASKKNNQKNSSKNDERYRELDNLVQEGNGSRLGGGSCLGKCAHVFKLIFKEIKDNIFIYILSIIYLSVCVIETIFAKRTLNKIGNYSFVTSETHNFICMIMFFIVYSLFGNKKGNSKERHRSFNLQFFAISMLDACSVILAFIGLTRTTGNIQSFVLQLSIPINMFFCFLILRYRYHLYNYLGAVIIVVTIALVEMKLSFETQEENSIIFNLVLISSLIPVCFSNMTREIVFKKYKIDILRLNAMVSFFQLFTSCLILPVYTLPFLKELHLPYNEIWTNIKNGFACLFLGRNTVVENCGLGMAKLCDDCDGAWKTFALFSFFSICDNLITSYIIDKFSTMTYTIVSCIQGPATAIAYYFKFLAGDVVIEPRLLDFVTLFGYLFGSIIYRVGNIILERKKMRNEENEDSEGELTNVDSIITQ

[3] = Uptake in control liposomes; type: biochemical; details: 100 nM [3H]-drug, liposomes without PfCRT
Procedure, shortened: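 Control liposomes lack PfCRT and are loaded with 100 mM KPi, pH 7.5, and 2 mM β-mercaptoethanol. They are diluted into 100 mM Tris/Mes, pH 5.5, with 100 nM [3H]-CQ (5.45 Ci/mmol) or [3H]-PPQ (15 Ci/mmol) for 1 min. Non-specific filter binding, measured as mock uptake without liposomes, is subtracted. Data come from 2 independent experiments, each with 4 technical replicates.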

[4] = test system: P. falciparum WT (3D7) parasite line; assay: Parasite drug susceptibility assay; type: cell-based, Plasmodium falciparum; details: Plasmodium falciparum, 3D7, 72 h
Procedure, shortened: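 Asynchronous asexual blood-stage parasites were seeded at 0.3% parasitemia and 1% hematocrit into 2-fold, 10-point test compound dilutions. Incubation was 72 h at 37°C under 5% O2/5% CO2/90% N2. Final parasitemia was read by flow cytometry. IC50 came from nonlinear regression, 4 independent assays in duplicate, with two-tailed Mann-Whitney U tests.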

[5] = target: T2, PfCRT 7G8+F145I (Plasmodium falciparum, UniProt W7FI62, F145I); assay: Equilibrium dialysis binding, PfCRT variant in nanodiscs; details: for Bmax, binding at pH 5.5 / Bmax, binding at pH 7.5: equilibrium dialysis
T2 sequence (W7FI62 1-424 F145I): T1 sequence (Q9N623 1-424 M74I/N75E/K76T/A220S/Q271E/N326S/I356T/R371I) with C72S, I74M, E75N, F145I, E271Q, S326D, T356L, I371R

[6] = target: T3, PfCRT 7G8+C350R (Plasmodium falciparum, UniProt W7FI62, C350R); assay: Transport; type: biochemical; details: for 1-min uptake, transport in proteoliposomes: 100 nM [3H]-drug, inwardly-directed pH gradient; for Vmax, transport in proteoliposomes: initial rates over 3 s, Michaelis-Menten fit; for transport activity (in words): proteoliposomes
T3 sequence (W7FI62 1-424 C350R): T1 sequence (Q9N623 1-424 M74I/N75E/K76T/A220S/Q271E/N326S/I356T/R371I) with C72S, I74M, E75N, E271Q, S326D, C350R, T356L, I371R

[7] = target: T4, PfCRT 7G8 (Plasmodium falciparum, UniProt W7FI62); assay: Equilibrium dialysis binding, PfCRT variant in nanodiscs; details: for Bmax, binding at pH 5.5 / Bmax, binding at pH 7.5: equilibrium dialysis
T4 sequence (W7FI62 1-424): T1 sequence (Q9N623 1-424 M74I/N75E/K76T/A220S/Q271E/N326S/I356T/R371I) with C72S, I74M, E75N, E271Q, S326D, T356L, I371R

[8] = target: T1, PfCRT Dd2; assay: Transport; type: biochemical; details: for transport activity (in words): proteoliposomes
[9] = binding at pH 5.5, equilibrium dialysis, pH 5.5
[10] = binding at pH 7.5, equilibrium dialysis, pH 7.5

Structure (SMILES) | Kd [2, 9] | Kd [2, 10] | Bmax, binding at pH 5.5 ([2]; pH 5.5) | Bmax, binding at pH 7.5 ([2]; pH 7.5) | 1-min uptake in control liposomes [3] | IC50 [4] | Kd [5, 9] | Kd [5, 10] | Bmax, binding at pH 5.5 ([5]; pH 5.5) | Bmax, binding at pH 7.5 ([5]; pH 7.5) | 1-min uptake, transport in proteoliposomes [6] | Vmax, transport in proteoliposomes [6] | transport activity (in words) [6] | Kd [7, 9] | Kd [7, 10] | Bmax, binding at pH 5.5 ([7]; pH 5.5) | Bmax, binding at pH 7.5 ([7]; pH 7.5) | transport activity (in words) [8] | also measured
CCN(CC)CCCC(C)Nc1ccnc2cc(Cl)ccc12 (centres unmarked) [CQ, chloroquine] | 0.2 ± 0.04 µM | 0.31 ± 0.04 µM | 0.42 ± 0.04 mol CQ/mol PfCRT | 0.38 ± 0.01 mol CQ/mol PfCRT | 0.12 ± 0.02 nmol/mg | 0.0122 ± 0.0005 µM | 0.24 ± 0.06 µM | 0.29 ± 0.05 µM | 0.39 ± 0.03 mol CQ/mol PfCRT | 0.43 ± 0.02 mol CQ/mol PfCRT | 0.80 ± 0.21 nmol/mg | 17.97 ± 0.87 nmol/mg/min | reduced uptake | 0.21 ± 0.06 µM | 0.28 ± 0.06 µM | 0.40 ± 0.03 mol CQ/mol PfCRT | 0.38 ± 0.02 mol CQ/mol PfCRT | robust transport activity | [3H]-CQ CAR (cellular accumulation ratio) ([1]; 5 nM [3H]-CQ): 876.7 ± 38.7; 1-min uptake, transport in proteoliposomes ([8]; 100 nM [3H]-drug, 1 min, inwardly-directed pH gradient): 3.33 ± 0.22 nmol/mg; Vmax, transport in proteoliposomes ([8]; initial rates over 3 s, Michaelis-Menten fit): 91.37 ± 2.79 nmol/mg/min
Clc1ccc2c(N3CCN(CCCN4CCN(c5ccnc6cc(Cl)ccc56)CC4)CC3)ccnc2c1 [PPQ, piperaquine] | 0.08 ± 0.01 µM | 0.22 ± 0.03 µM | 0.39 ± 0.01 mol CQ/mol PfCRT | 0.39 ± 0.02 mol CQ/mol PfCRT | 0.09 ± 0.01 nmol/mg | 0.0162 ± 0.0013 µM | 0.22 ± 0.03 µM | 0.26 ± 0.03 µM | 0.38 ± 0.01 mol CQ/mol PfCRT | 0.42 ± 0.01 mol CQ/mol PfCRT | 0.82 ± 0.07 nmol/mg | 153.00 ± 3.10 nmol/mg/min | substantially increased | 0.09 ± 0.02 µM | 0.22 ± 0.04 µM | 0.40 ± 0.01 mol CQ/mol PfCRT | 0.40 ± 0.02 mol CQ/mol PfCRT | Minimal | [3H]-PPQ CAR (cellular accumulation ratio) ([1]; 20 nM [3H]-PPQ): 2123.8 ± 72.2; fold increase in Kd compared with 7G8 parental isoform ([5]; pH 5.5): ~ 2 fold
